For 30 sequences, folding enthalpy and Tm results are on record in the array DNA melting data of Ke et al. (doi:10.1101/2024.01.08.574731).

Data set [1] can be described thus: folding enthalpy; higher = less favourable; fluorescence melt of hairpins on a sequencing array, two-state fit. As to conditions: sodium 0.088 M. In short, it runs like this: (§1)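 Cy3 fluorescence of library hairpins on a sequenced MiSeq flow cell, with annealed Cy3 and quencher oligos, was imaged in 50 mM Na-HEPES pH 8.0, 25 mM NaCl in 2.5 °C steps up to 60 °C. Signals were normalised to pre-quench Cy3 and to control variants. Melting temperature and folding enthalpy came from bootstrapped two-state fits, inverse-variance combined over four replicates. Fitted temperatures were raised by 9.35 °C to match UV melts.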

A short description of data set [2]: melting temperature; fluorescence melt of hairpins on a sequencing array, two-state fit, raised by 9.35 °C to match UV melts. As to conditions: sodium 0.088 M. The essentials: as §1

For the sequence GTTATCGAAAGATATAAC ((((((....)))..))), the folding enthalpy in data set [1] was -11.3 kcal/mol. In addition, the Tm in data set [2] amounted to 29.3 °C.

Take GTTATGACGAAAGTCAAC (((..(((....)))))): the folding enthalpy in data set [1] was -10.5 kcal/mol. Further, the Tm in data set [2] worked out at 26.2 °C.

As to GTTATGGGAAACCATGAC ((.((((....)))).)), the folding enthalpy in data set [1] is -34.4 kcal/mol. In addition, the Tm in data set [2] is 43.5 °C.

As for GTTATTCCGAAAGGAAAC (((..(((....)))))), the folding enthalpy in data set [1] is -7.61 kcal/mol. In addition, in data set [2], the Tm was 21.5 °C.

As for GTTATTCGAAAGAAAAAC (((.(((....))).))), the folding enthalpy in data set [1] was -19.6 kcal/mol. The Tm in data set [2] came out at 29.9 °C.

Take GTTATTCGAAAGAAGAAC (((.(((....))).))): the folding enthalpy in data set [1] is -28.3 kcal/mol. For the same sequence, in data set [2], the Tm is 42.7 °C.

Regarding GTTATTGAAAAATAAC ((((((....)))))), in data set [1], the folding enthalpy is -25 kcal/mol. Besides, the Tm in data set [2] is 37.5 °C.

For GTTATTGCGAAAGCAAAC (((..(((....)))))), the folding enthalpy in data set [1] is -10.3 kcal/mol. For the same sequence, the Tm in data set [2] came to 29.1 °C.

As to GTTCAAGGAAACTCGAAC ((((.((....)).)))), the folding enthalpy in data set [1] is -11.7 kcal/mol. The Tm in data set [2] was found to be 28.7 °C.

GTTCAAGGAAACTTGAAC (((((((....))))))): in data set [1], the folding enthalpy was -46.1 kcal/mol. Moreover, in data set [2], the Tm is 53.9 °C.

For the sequence GTTCACGAAAGTGATAAC ((((((....)))..))), in data set [1], the folding enthalpy was -10.8 kcal/mol. Besides, in data set [2], the Tm was 35 °C.

For the sequence GTTCACGGAAACGCGAAC ((((.((....)).)))), the folding enthalpy in data set [1] was -47.1 kcal/mol. Also, in data set [2], the Tm was 48.3 °C.

Turning to GTTCACGGAAACGTAAAC (((.(((....))).))), in data set [1], the folding enthalpy is -11.4 kcal/mol. Moreover, in data set [2], the Tm is 34.9 °C.

Regarding GTTCAGGCGAAAGCCAAC (((..(((....)))))), the folding enthalpy in data set [1] is -8.95 kcal/mol. The Tm in data set [2] turned out to be 26.1 °C.

In the case of GTTCAGGGAAACTTGAAC (((((.(....).))))), in data set [1], the folding enthalpy was -22.8 kcal/mol. Also, the Tm in data set [2] was 40.7 °C.

As to GTTCATGAAAATGAAC ((((((....)))))), the folding enthalpy in data set [1] is -33 kcal/mol. Besides, the Tm in data set [2] was 52 °C.

GTTCATGGAAACACGAAC ((((.((....)).)))): the folding enthalpy in data set [1] is -28.4 kcal/mol. The Tm in data set [2] is 34.4 °C.

For GTTCATGGAAACGTGAAC (((((.(....).))))), the folding enthalpy in data set [1] is -40.6 kcal/mol. In data set [2], the Tm is 46.4 °C.

Consider GTTCCACGAAAGTGAAAC (((.(((....))).))), for which, in data set [1], the folding enthalpy was -25.2 kcal/mol. Moreover, the Tm in data set [2] was 43.4 °C.

As for GTTCCCGAAAGGGAAAAC ((((((....)))..))), in data set [1], the folding enthalpy is -10.8 kcal/mol. Further, the Tm in data set [2] turned out to be 41 °C.

Consider GTTCCCGAAAGGGAGAAC ((((((....)))..))), for which the folding enthalpy in data set [1] is -10.3 kcal/mol. Also, the Tm in data set [2] came to 38 °C.

For the sequence GTTCCCGAAAGGGGCAAC ((((((....)))..))), the folding enthalpy in data set [1] was -9.18 kcal/mol. The Tm in data set [2] amounted to 30.2 °C.

Turning to GTTCCCGAAAGGGTCAAC ((((((....)))..))), the folding enthalpy in data set [1] was -9.41 kcal/mol. Moreover, in data set [2], the Tm is 26.9 °C.

GTTCCCGAAAGGGTTAAC ((((((....)))..))): the folding enthalpy in data set [1] is -8.45 kcal/mol. In data set [2], the Tm turned out to be 30.1 °C.

GTTCCCGGAAACGGGAGC (.(((((....))))).): in data set [1], the folding enthalpy is -26 kcal/mol. In addition, the Tm in data set [2] was 54.2 °C.

As to GTTCCGCGAAAGCGAAAC (((.(((....))).))), the folding enthalpy in data set [1] is -23.6 kcal/mol. Further, in data set [2], the Tm was found to be 53.9 °C.

Regarding GTTCCGGAAACGGAAC ((((((....)))))), the folding enthalpy in data set [1] was -32.4 kcal/mol. In data set [2], the Tm was determined as 66.3 °C.

As for GTTCCGGGAAACCGAAAC (((.(((....))).))), the folding enthalpy in data set [1] is -25 kcal/mol. Also, the Tm in data set [2] was 38.5 °C.

Regarding GTTCCGGGAAACTGGAAC (((((.(....).))))), the folding enthalpy in data set [1] is -39.6 kcal/mol. The Tm in data set [2] amounted to 52.5 °C.

As to GTTCCTGAAAAGGAAC ((((((....)))))), the folding enthalpy in data set [1] was -31.4 kcal/mol. Besides, in data set [2], the Tm was 57.1 °C.
